# Experiments:
# [1] = biological target: T1, Amine oxidase [flavin-containing] B (Homo sapiens, UniProt P27338); test: biochemical; type: cell-based
# T1 sequence (P27338 whole entry): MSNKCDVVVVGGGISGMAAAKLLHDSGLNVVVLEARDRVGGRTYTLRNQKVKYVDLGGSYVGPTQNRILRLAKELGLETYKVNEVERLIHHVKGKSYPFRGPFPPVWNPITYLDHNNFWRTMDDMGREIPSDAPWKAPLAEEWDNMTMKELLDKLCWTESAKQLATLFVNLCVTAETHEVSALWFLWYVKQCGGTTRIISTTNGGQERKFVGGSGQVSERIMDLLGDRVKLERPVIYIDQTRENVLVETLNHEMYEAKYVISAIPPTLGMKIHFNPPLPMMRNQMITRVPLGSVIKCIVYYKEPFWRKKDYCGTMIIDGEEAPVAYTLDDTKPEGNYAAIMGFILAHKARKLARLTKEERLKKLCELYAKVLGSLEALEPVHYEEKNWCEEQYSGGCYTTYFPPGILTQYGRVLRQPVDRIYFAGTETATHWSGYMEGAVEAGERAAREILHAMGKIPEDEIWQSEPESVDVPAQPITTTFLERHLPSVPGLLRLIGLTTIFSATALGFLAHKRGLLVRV
# [2] = biological target: T2, Amine oxidase [flavin-containing] A (Homo sapiens, UniProt P21397); test: Inhibition of human recombinant MAOA expressed in baculovirus infected BTI insect cells assessed as hydrogen peroxide production at 100 uM after 15 mins by Amplex red assay; conditions: 0.25 h; for inhibition (INH): 100 µM
# T2 sequence (P21397 whole entry): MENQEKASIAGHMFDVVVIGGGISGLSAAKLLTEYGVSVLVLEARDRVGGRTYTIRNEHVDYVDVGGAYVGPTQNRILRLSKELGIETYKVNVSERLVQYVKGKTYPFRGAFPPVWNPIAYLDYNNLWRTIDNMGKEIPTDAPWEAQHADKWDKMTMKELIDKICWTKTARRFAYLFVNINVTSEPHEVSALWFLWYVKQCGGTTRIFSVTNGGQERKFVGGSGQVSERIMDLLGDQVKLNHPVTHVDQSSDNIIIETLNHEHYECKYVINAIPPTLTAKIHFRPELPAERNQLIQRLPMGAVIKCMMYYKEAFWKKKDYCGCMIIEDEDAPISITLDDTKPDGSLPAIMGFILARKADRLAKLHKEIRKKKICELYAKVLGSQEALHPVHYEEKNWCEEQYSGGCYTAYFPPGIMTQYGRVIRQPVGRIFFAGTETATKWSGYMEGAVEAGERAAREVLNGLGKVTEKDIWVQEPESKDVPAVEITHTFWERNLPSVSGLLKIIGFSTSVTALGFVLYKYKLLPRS
# How it was run: (§1)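 Recombinant hMAO-A or hMAO-B, in an amount oxidizing 165 pmol p-tyramine/min in controls, preincubated with test drug 15 min at 37 °C in 0.05 M sodium phosphate pH 7.4, dark. Reaction started with 1 U/ml HRP, Amplex Red and 1 mM p-tyramine (final). Resorufin read at ex 545/em 590 nm over 15 min. Background subtracted; vehicle (DMSO) controls. Precipitation limited higher concentrations.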
# [3] = species: Homo sapiens; test: Selectivity index, ratio of IC50 for human recombinant MAOA to IC50 for human recombinant MAOB
# How it was run: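 IC50 values for hMAO-A and hMAO-B came from the Amplex Red/HRP assay, with 1 mM p-tyramine and readings at ex 545/em 590 nm at 37 °C. […] The selectivity index is IC50(MAO-A)/IC50(MAO-B). Where MAO-A was not inhibited, its IC50 was set at the highest concentration tested. Values are mean ± SEM.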
# [4] = biological target: T1, Amine oxidase [flavin-containing] B; test: Inhibition of human recombinant MAOB expressed in baculovirus infected BTI insect cells assessed as hydrogen peroxide production at 1 mM after 15 mins by Amplex red assay; conditions: 0.25 h, 1000 µM
# How it was run: as §1
# [5] = biological target: T1, Amine oxidase [flavin-containing] B; test: Inhibition of human recombinant MAOB expressed in baculovirus infected BTI insect cells assessed as hydrogen peroxide production at 100 uM after 15 mins by Amplex red assay; conditions: 0.25 h; for inhibition (INH): 100 µM
# How it was run: as §1
Structure (SMILES),IC50 [1] [µM],inhibition (INH) [2],Selectivity Index [3],inhibition (INH) [5],other results
CNC(=S)N1CCC(c2ccc(F)cc2)=N1,51,Not Active,> 1.96,,
CNC(=S)N1CCC(c2cccc(OC)c2)=N1,71.3,Not Active,> 1.4,,
CNC(=S)N1CC(C)C(c2ccc(OC)cc2)=N1 (stereo unspecified),49.4,Not Active,> 2.02,,
O=C(NCCN1CCOCC1)c1ccc(Cl)cc1 [MOCLOBEMIDE],,,,,inhibition (INH) [4]: Not Active
CNC(=S)N1CC(C)C(c2ccc(Cl)cc2)=N1 (stereo unspecified),34.8,Not Active,> 2.87,,
NC(=S)N1CCC(c2ccc(F)cc2)=N1,,Not Active,,Not Active,
CNC(=S)N1CC(C)C(c2ccccc2)=N1 (stereo unspecified),,Not Active,,,inhibition at 100 µM [5]: 40%
CC1CN(C(N)=S)N=C1c1ccc(F)cc1 (stereo unspecified),,,,,inhibition at 100 µM [2]: 40%; inhibition at 100 µM [5]: 40%
COc1ccc(C2=NN(C(N)=S)CC2C)cc1 (stereo unspecified),84.6,,> 1.18,,inhibition at 100 µM [2]: 40%
Cc1ccccc1C1=NN(C(N)=S)CC1,,Not Active,,Not Active,
CNC(=S)N1CCC(c2ccc(OC)cc2)=N1,13.7,Not Active,> 7.3,,
CNC(=S)N1CC(C)C(c2ccc(C)cc2)=N1 (stereo unspecified),,,,,inhibition at 100 µM [2]: 40%; inhibition at 100 µM [5]: 40%
CC1CN(C(N)=S)N=C1c1ccccc1 (stereo unspecified),,Not Active,,,inhibition at 100 µM [5]: 40%
COc1ccc(C2=NN(C(N)=S)CC2)cc1,15.5,Not Active,> 6.46,,
COc1cccc(C2=NN(C(N)=S)CC2)c1,,Not Active,,Not Active,
CNC(=S)N1CCC(c2ccc(C)cc2)=N1,16.8,,> 5.96,,inhibition at 100 µM [2]: 40%
CNC(=S)N1CCC(c2cccc(C)c2)=N1,53.4,Not Active,> 1.87,,
CC1CN(C(N)=S)N=C1c1ccc(Cl)cc1 (stereo unspecified),,,,,inhibition at 100 µM [2]: 40%; inhibition at 100 µM [5]: 40%
CNC(=S)N1CCC(c2cccs2)=N1,,Not Active,,Not Active,
NC(=S)N1CCC(c2ccc(Cl)cc2Cl)=N1,,Not Active,,Not Active,
Cc1ccc(C2=NN(C(N)=S)CC2C)cc1 (stereo unspecified),,Not Active,,,inhibition at 100 µM [5]: 40%
Cc1ccc(C2=NN(C(N)=S)CC2)cc1,18.1,Not Active,> 5.51,,
NC(=S)N1CCC(c2cccs2)=N1,,Not Active,,Not Active,
CNC(=S)N1CC(C)C(c2ccc(F)cc2)=N1 (stereo unspecified),,Not Active,,,inhibition at 100 µM [5]: 40%
Cc1cccc(C2=NN(C(N)=S)CC2)c1,,Not Active,,Not Active,
CNC(=S)N1CCC(c2ccccc2C)=N1,,Not Active,,Not Active,

# — ChEMBL document CHEMBL1250494, “Synthesis of new 3-aryl-4,5-dihydropyrazole-1-carbothioamide derivatives. An investigation on their ability to inhibit monoamine oxidase” (Eur J Med Chem, 2010)
